For data set [1], the system named is Plasmodium falciparum. Kind of data set: Antimalarial activity against chloroquine-resistant erythrocytic stage of Plasmodium falciparum K1 infected in human red blood cells assessed as growth inhibition after 48 hrs by [3H]-hypoxanthine incorporation assay. The format is functional, organism-based. Put shortly: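 Erythrocytic P. falciparum in RPMI 1640 without hypoxanthine, with HEPES, NaHCO3, neomycin, Albumax, and human A+ red cells at 2.5% haematocrit and 0.3% parasitaemia. Compounds from a 10 mg/mL DMSO stock, eleven 3-fold dilutions from 100 to 0.002 µg/mL. Incubated 48 h at 37 °C (4% CO2, 3% O2), then 3H-hypoxanthine added for 24 h more. Cells harvested and counted by scintillation. IC50 by linear regression of the sigmoidal curves, mean of two independent assays.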

Data set [2] concerns Plasmodium berghei. Kind of data set: Antimalarial activity against Plasmodium berghei infected in Swiss mouse assessed as reduction in parasitaemia at 20 mg/kg, ip administered for 4 days measured on day 4 post last dose by FACS analysis relative to control. The data set is classed as functional. Details: scale not given: the % may be the effect or the level left. The settings on record: route intraperitoneal. In short, it runs like this: (§1)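 Intraperitoneal dosing at 20 mg/kg daily for four consecutive days. Parasitaemia read on day 4 and day 7. Activity is the difference between mean percent parasitaemia of the control group (n = 5 mice) and the treated group, expressed as a percent of control.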

Data set [3] relates to Plasmodium falciparum. Nature of the data set: Antimalarial activity against chloroquine-sensitive erythrocytic stage of Plasmodium falciparum NF54 infected in human red blood cells assessed as growth inhibition after 72 hrs by [3H]-hypoxanthine incorporation assay.
For the next data set, the system named is L6. Kind of data set: Cytotoxicity against rat L6 cells assessed as growth inhibition after 70 hrs by Alamar blue staining-based inverted microscopic analysis. The data set is classed as cell-based. The note with it: L6, 70 h. Put shortly:
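L6 rat skeletal myoblasts, 4000 cells/well in RPMI 1640 with 1% L-glutamine (200 mM) and 10% FBS. Eleven 3-fold dilutions spanning 100 to 0.002 µg/mL. After 70 h, Alamar Blue added for 2 h more. Fluorescence read at ex 536/em 588 nm. IC50 from sigmoidal dose–inhibition curves by linear regression.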

The test system of data set [4] is Plasmodium berghei. Nature of the data set: Antimalarial activity against Plasmodium berghei infected in Swiss mouse assessed as reduction in parasitaemia at 20 mg/kg, ip administered for 4 days measured on day 7 by FACS analysis relative to control. Also on record: scale not given: the % may be the effect or the level left. The format is functional. The settings on record: route intraperitoneal. Put shortly:
as §1

Data set [5] deals with Plasmodium falciparum. Kind of data set: Resistance index, ratio of IC50 for chloroquine-resistant erythrocytic stage of Plasmodium falciparum K1 to IC50 for chloroquine-sensitive erythrocytic stage of Plasmodium falciparum NF54. The data set is classed as functional.
Data set [6] is described as follows: Selectivity index, ratio of IC50 for rat L6 cells to IC50 for chloroquine-resistant erythrocytic stage of Plasmodium falciparum K1. The data set is classed as toxicity, cell-based. The settings on record: read-out: Ratio IC50. In short, it runs like this:
(§2)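 IC50 in rat L6 skeletal myoblasts divided by the antiplasmodial IC50 for the named strain. L6 cells were seeded at 4000 per well in RPMI 1640 with L-glutamine and 10% FBS and exposed to eleven 3-fold dilutions from 100 to 0.002 µg/mL for 70 h. Alamar Blue was then added for 2 h and fluorescence read at ex 536 / em 588 nm. IC50 by linear regression of the sigmoidal curves.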

The nature of data set [7]: Inhibition of beta-haematin formation after 5 to 6 hrs by UV-vis spectamax plate reader analysis. The data set is classed as functional. Put shortly: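 Detergent-mediated assay: compounds from DMSO stocks (20, 2, 0.4 mM) in duplicate, 0–1000 µM final. Added water and NP-40, then haematin at 100 µM final in 0.5 M acetate buffer pH 4.8. Incubated at 37 °C for 5–6 h. Pyridine added to 5% v/v final in HEPES pH 7.4 with acetone. Haem–pyridine absorbance read (405 nm). IC50 from sigmoidal fits.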

A short description of data set [8]: Selectivity index, ratio of IC50 for rat L6 cells to IC50 for chloroquine-sensitive erythrocytic stage of Plasmodium falciparum NF54. The data set is classed as toxicity, cell-based. The settings on record: read-out: Ratio IC50. Put shortly: as §2
For a further data set, the system named is MRC5. Kind of data set: Cytotoxicity against human MRC5 cells assessed as growth inhibition. The data set is classed as cell-based.

The record followed here is ChEMBL document CHEMBL2390835, “Synthesis and antimalarial testing of neocryptolepine analogues: addition of ester function in SAR study of 2,11-disubstituted indolo[2,3-b]quinolines” (Eur J Med Chem, 2013).

A value given as a limit tells only on which side of the number the result lay.

Regarding `COC(=O)c1ccc2nc3n(C)c4ccccc4c(NCCCN)c-3c2c1`, the half-inhibitory concentration (IC50) in the data set on Plasmodium falciparum [1] stood at 30.3 nM; with Plasmodium falciparum [3], 24.8 nM; in the data set with L6 it was 218 nM; in [7], 48900 nM. Further, the Activity in the data set on Plasmodium berghei [2] stood at 33.4%; in the data set on Plasmodium berghei [4] it was 72.5%. Besides, in the data set on Plasmodium falciparum [5], the “Ratio IC50” value was 1.22. The results for the selectivity ratio in data set [6] and in data set [8] were 7.19 and 8.79, respectively.

Consider `Cn1c2nc3ccccc3c-2cc2cc(Br)ccc21`, for which, in the data set on MRC5, the IC50 was above 32000 nM.
